In ChEMBL document CHEMBL4052621, “Identification of new anti-inflammatory agents based on nitrosporeusine natural products of marine origin” (Eur J Med Chem, 2017):
The source made the active and inactive calls. The calls are words filed in the database; no cut-off is given here.

How the values were obtained:
RAW264.7 [1] = assay: Selectivity index, ratio IC50 for cytotoxicity against mouse RAW264.7 cells to IC50 for antiinflammatory activity in mouse RAW264.7 cells; type: functional
How it was run: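 Ratio A/B in RAW 264.7 cells. A is the cytotoxicity IC50 from the MTT assay. B is the IC50 for inhibiting NO production in LPS-stimulated cells, with nitrite in the culture medium measured by Griess reagent. Both IC50s are reported with 95% confidence intervals.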

RAW264.7 [2] = assay: Cytotoxicity against mouse RAW264.7 cells assessed as decrease in cell viability after 24 hrs by MTT assay; type: cell-based; details: RAW264.7, 24 h
How it was run: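 RAW264.7 macrophage viability after compound exposure was measured by MTT assay. IC50 (µM) was calculated and reported with a 95% confidence interval.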

[3] = Antiviral activity against Influenza A virus A/WSN/33(H1N1) infected in MDCK cells preincubated for 1 hr followed by compound wash measured after 48 hrs by plaque reduction assay; type: functional, cell-based, Influenza A virus (A/WSN/1933(H1N1))
[4] = Antiviral activity against Influenza A virus A/WSN/33(H1N1) infected in MDCK cells at 50 uM preincubated for 15 mins measured after 1.5 days by CellTiter-Glo assay relative to control; type: functional, Influenza A virus (A/WSN/1933(H1N1))
RAW264.7 [5] = assay: Antiinflammatory activity in mouse RAW264.7 cells assessed as inhibition of LPS-induced IL-6 production at 30 uM after 24 hrs by phycoerythrin staining based flow cytometry; type: functional, cell-based
How it was run: (§1)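 LPS-stimulated RAW 264.7 cells were co-treated with enantiomers at 30 µM. Cell protein extracts were analysed by cytometric bead array for IL-12, IL-6, TNF-α, MCP-1 and IFN-γ and compared with LPS-only cells. Mean ± SD of three independent experiments.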

RAW264.7 [6] = assay: Antiinflammatory activity in mouse RAW264.7 cells assessed as inhibition of LPS-induced MCP-1 production at 30 uM after 24 hrs by phycoerythrin staining based flow cytometry; type: functional, cell-based; how it was run: as §1
Mus musculus = species on record: Mus musculus; assay: Inhibition of LPS-induced NFkappaB phosphorylation in mouse RAW264.7 cells at 30 uM after 24 hrs by Western blot analysis; type: cell-based
How it was run: (§2)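 Immunoblot of protein from RAW 264.7 cells under control, LPS, and LPS + enantiomer (30 µM) conditions. COX-2, iNOS and phospho-NF-κB bands were quantified by densitometry and normalised to β-actin. Mean ± SD from 3 independent experiments; p-values are versus LPS-treated cells.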

RAW264.7 [7] = assay: Antiinflammatory activity in mouse RAW264.7 cells assessed as inhibition of LPS-induced iNOS production at 30 uM after 24 hrs by Western blot analysis; type: functional, cell-based; how it was run: as §2
RAW264.7 [8] = assay: Antiinflammatory activity in mouse RAW264.7 cells assessed as inhibition of LPS-induced COX-2 production at 30 uM after 24 hrs by Western blot analysis; type: functional, cell-based; how it was run: as §2
RAW264.7 [9] = assay: Antiinflammatory activity in mouse RAW264.7 cells assessed as inhibition of LPS-induced TNF-alpha production at 30 uM after 24 hrs by phycoerythrin staining based flow cytometry; type: functional, cell-based; how it was run: as §1
RAW264.7 [10] = assay: Antiinflammatory activity in mouse RAW264.7 cells assessed as inhibition of LPS-induced NO production after 24 hrs by Griess assay; type: functional, cell-based
How it was run: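 LPS-stimulated RAW264.7 cells were co-treated with compound. Nitrite, a stable NO metabolite, was measured in culture medium with Griess reagent. IC50 (µM) was reported with a 95% confidence interval.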

RAW264.7 [11] = assay: Antiinflammatory activity in mouse RAW264.7 cells assessed as inhibition of LPS-induced IL-12 production at 30 uM after 24 hrs by phycoerythrin staining based flow cytometry; type: functional, cell-based; how it was run: as §1
RAW264.7 [12] = assay: Antiinflammatory activity in mouse RAW264.7 cells assessed as inhibition of LPS-induced […] production at 30 uM after 24 hrs by phycoerythrin staining based flow cytometry; type: functional, cell-based; how it was run: as §1

SMILES	Ratio IC50 (RAW264.7 [1])	IC50 (RAW264.7 [2])	EC50 [3]	Activity [4]	inhibition (RAW264.7 [5])	inhibition (RAW264.7 [6])	inhibition (Mus musculus)	inhibition (RAW264.7 [7])	inhibition (RAW264.7 [8])	inhibition (RAW264.7 [9])	inhibition (RAW264.7 [10])	inhibition (RAW264.7 [11])	inhibition (RAW264.7 [12])
O=C(S[C@]12CC[C@H](O)[C@H]1C(=O)NC2=O)c1ccc(O)cc1	9.85	1380 µM	113 µM	30.9%	–	–	–	–	–	–	–	–	–
CC(=O)O[C@H]1CC[C@@]2(SC(=O)c3ccc(F)cc3)C(=O)NC(=O)[C@@H]12	–	–	–	–	Active	Active	Active	Active	Active	Active	Active	Active	Active
